According to ChEMBL document CHEMBL4354804, “Discovery of a New Isoxazole-3-hydroxamate-Based Histone Deacetylase 6 Inhibitor SS-208 with Antitumor Activity in Syngeneic Melanoma Mouse Models” (J Med Chem, 2019):
Activity calls are given as the source filed them. No cut-off for these calls is given here.

Assays:
Histone deacetylase 1 = Histone deacetylase 1 (Homo sapiens, UniProt Q13547); experiment: (§1) Inhibition of recombinant full length C-terminal His/FLAG tagged human HDAC1 (1 to 482 residues) expressed in baculovirus infected sf9 insect cells using p53 (379 to 382 residues) derived fluorogenic peptide RHKKAc as substrate preincubated for 5 to 10 mins followed by substrate addition and further incubated for 2 hrs by fluorescence assay
Histone deacetylase 1, sequence (Q13547 whole entry, the tested form may be a part): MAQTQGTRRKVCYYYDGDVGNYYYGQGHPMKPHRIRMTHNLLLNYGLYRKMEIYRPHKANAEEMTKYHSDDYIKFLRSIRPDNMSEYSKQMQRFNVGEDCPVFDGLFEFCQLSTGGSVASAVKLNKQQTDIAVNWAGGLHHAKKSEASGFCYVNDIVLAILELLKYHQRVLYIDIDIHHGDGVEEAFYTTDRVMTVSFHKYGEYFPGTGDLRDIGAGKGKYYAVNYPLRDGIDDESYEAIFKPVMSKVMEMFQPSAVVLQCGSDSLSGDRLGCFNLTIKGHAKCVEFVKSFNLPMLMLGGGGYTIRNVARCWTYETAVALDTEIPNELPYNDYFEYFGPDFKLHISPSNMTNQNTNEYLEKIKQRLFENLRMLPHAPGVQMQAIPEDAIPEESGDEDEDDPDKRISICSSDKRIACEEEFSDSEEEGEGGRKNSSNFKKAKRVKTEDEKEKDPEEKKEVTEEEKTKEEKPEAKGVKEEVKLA

Homo sapiens [1] = organism: Homo sapiens; experiment: Selectivity index, ratio of IC50 for recombinant full length C-terminal His/FLAG tagged human HDAC1 (1 to 482 residues) expressed in baculovirus infected sf9 insect cells using p53 (379 to 382 residues) derived fluorogenic peptide RHKKAc as substrate preincubated for 5 to 10 mins followed by …
[2] = biological target: T1, Protein deacetylase HDAC6 (Homo sapiens, UniProt Q9UBN7); experiment: as §1, with “N-terminal GST-tagged” for “full length C-terminal His/FLAG tagged”, “HDAC6” for “HDAC1”, “1215” for “482”
T1 sequence (Q9UBN7 whole entry): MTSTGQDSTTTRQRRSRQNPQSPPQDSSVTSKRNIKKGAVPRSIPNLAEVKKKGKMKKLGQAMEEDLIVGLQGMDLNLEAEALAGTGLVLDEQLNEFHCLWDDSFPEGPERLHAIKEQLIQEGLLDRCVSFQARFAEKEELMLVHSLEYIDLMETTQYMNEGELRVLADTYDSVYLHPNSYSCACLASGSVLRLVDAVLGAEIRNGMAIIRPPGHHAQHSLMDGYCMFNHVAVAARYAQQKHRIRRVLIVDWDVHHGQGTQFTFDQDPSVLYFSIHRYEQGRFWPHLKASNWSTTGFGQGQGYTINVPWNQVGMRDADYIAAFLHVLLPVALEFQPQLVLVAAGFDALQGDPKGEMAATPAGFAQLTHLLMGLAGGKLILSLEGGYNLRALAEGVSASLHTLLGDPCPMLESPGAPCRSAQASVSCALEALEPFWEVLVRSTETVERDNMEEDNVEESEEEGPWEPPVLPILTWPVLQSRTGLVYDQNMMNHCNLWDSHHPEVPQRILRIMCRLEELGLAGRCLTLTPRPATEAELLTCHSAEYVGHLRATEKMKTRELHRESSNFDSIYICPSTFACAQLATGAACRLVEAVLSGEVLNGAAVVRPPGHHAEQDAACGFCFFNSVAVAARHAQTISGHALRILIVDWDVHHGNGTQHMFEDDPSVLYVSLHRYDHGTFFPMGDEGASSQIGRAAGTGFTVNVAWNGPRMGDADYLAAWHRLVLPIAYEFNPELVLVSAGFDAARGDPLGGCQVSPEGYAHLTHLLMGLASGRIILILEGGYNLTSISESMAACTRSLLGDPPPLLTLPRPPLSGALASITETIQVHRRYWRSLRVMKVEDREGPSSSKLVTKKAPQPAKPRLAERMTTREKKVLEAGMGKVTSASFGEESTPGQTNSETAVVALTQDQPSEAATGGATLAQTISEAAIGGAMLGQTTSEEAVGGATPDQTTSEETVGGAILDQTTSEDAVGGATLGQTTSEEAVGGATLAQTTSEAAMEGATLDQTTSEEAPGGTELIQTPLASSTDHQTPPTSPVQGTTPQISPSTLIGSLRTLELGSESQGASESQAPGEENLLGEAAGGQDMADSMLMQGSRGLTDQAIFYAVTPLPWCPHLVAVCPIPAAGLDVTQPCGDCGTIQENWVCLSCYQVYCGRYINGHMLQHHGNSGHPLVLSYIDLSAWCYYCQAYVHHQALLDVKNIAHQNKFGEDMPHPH

[3] = Effect on cell viability in mouse SM1 cells up to 10 uM by ApoTox-Glo triplex assay; format: cell-based
Method in brief: (§2)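 SM1 cells treated with HDAC inhibitors, with pan-HDACi and assay controls on every plate. ApoTox-Glo triplex readout: viability fluorescence 400Ex/505Em, cytotoxicity fluorescence 485Ex/520Em, then caspase 3/7 reagent read by luminescence for apoptosis.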

[4] = Cytotoxicity against mouse SM1 cells at 0.1 to 25 uM by ApoTox-Glo triplex assay; format: cell-based; method in brief: as §2
T-24 = experiment: Induction of cell death in human T24 cells at 0.1 to 25 uM; format: cell-based; conditions: t-24, 25 µM
PC-3 = experiment: Induction of cell death in human PC3 cells at 0.1 to 25 uM; format: cell-based; conditions: pc-3, 25 µM
5637 = experiment: Induction of cell death in human 5637 cells at 0.1 to 25 uM; format: cell-based; conditions: human, 5637, 25 µM
[5] = Induction of cell death in mouse SM1 cells at 0.1 to 25 uM; format: cell-based
[6] = biological target: T2, Protein deacetylase HDAC6 (Mus musculus) (UniProt Q9Z2V5); experiment: Inhibition of HDAC6 in mouse SM1 cells assessed as increase in acetylated alpha-tubulin level at 5 to 10 uM after 24 hrs by Western blot analysis; format: cell-based
T2 sequence (whole entry): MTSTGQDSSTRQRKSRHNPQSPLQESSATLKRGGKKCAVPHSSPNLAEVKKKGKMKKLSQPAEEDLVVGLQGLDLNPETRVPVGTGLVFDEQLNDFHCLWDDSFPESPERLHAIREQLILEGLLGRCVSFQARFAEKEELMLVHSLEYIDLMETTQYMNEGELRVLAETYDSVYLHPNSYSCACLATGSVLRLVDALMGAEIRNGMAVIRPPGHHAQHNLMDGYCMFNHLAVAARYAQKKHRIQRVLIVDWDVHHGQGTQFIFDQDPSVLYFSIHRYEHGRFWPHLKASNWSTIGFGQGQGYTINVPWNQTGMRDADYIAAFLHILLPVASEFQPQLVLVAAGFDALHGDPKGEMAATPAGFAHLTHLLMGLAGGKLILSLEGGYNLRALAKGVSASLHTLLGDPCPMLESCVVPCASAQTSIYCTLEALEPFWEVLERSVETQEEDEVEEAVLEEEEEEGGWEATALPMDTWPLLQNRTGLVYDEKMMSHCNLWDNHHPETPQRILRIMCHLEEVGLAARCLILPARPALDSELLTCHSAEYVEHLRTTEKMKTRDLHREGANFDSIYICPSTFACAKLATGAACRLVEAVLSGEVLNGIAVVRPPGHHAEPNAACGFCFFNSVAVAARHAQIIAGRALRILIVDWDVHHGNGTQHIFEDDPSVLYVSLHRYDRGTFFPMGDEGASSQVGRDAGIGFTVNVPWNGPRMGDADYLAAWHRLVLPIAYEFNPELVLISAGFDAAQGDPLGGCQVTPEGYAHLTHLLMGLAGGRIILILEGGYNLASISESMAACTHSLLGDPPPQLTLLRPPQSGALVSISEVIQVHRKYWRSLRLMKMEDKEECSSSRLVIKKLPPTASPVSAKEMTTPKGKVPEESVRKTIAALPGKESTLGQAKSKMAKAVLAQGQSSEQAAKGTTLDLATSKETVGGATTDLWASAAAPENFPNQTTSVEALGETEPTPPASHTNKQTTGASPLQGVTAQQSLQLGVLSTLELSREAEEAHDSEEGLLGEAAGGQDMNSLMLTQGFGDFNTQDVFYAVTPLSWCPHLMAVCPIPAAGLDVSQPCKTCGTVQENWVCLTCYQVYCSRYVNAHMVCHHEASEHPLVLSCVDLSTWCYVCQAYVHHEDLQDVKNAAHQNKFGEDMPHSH

[7] = Induction of apoptosis in mouse SM1 cells at 0.1 to 25 uM by caspase3/7 reagent based luminescence assay; format: cell-based; method in brief: as §2
[8] = biological target: T1, Protein deacetylase HDAC6; experiment: Inhibition of recombinant N-terminal GST-tagged human HDAC6 (1 to 1215 residues) expressed in baculovirus infected sf9 insect cells using RHK-K(Ac)-AMC as substrate after 90 mins by fluorescence assay
Homo sapiens [9] = organism: Homo sapiens; experiment: Selectivity index, ratio of IC50 for recombinant full length C-terminal His/FLAG tagged human HDAC1 (1 to 482 residues) expressed in baculovirus infected sf21 insect cells using RHK-K(Ac)-AMC as substrate after 60 mins by fluorescence assay to IC50 for recombinant N-terminal GST-tagged human HDAC6 (1 to 1215 residues) expressed in baculovirus infected sf9 insect cells using RHK-K(Ac)-AMC as substrate after 90 mins by fluorescence assay
Homo sapiens [10] = organism: Homo sapiens; experiment: Selectivity index, ratio of IC50 for recombinant full length human HDAC1 expressed in Escherichia coli cells using Fluor de Lys as substrate preincubated for 15 mins followed by substrate addition for 60 mins by fluorescence assay to IC50 for recombinant full length human HDAC6 expressed in baculovirus infected sf9 insect cells using Fluor de Lys as substrate preincubated for 15 mins followed by substrate addition for 60 mins by fluorescence assay
Homo sapiens [11] = organism: Homo sapiens; experiment: Selectivity index, ratio of IC50 for recombinant human full length C-terminal His/FLAG-tagged HDAC1 expressed in baculovirus infected Sf9 insect cells using fluorogenic HDAC as substrate measured after 30 mins by fluorescence based analysis to IC50 for recombinant human full length C-terminal […] expressed in baculovirus infected Sf9 insect cells using fluorogenic HDAC as substrate measured after 30 mins by fluorescence based analysis

Row | Structure (SMILES) | IC50 (Histone deacetylase 1) [µM] | Ratio IC50 (Homo sapiens [1]) | IC50 [2] [µM] | further results
1 | O=C(NO)c1cc(CCCCc2ccc(Cl)c(Cl)c2)on1 | > 30 |  |  | 
2 | O=C(NCCc1cc(C(=O)NO)no1)c1ccccc1 | > 30 | > 155 | 0.19 | 
3 | O=C(NO)c1cc(CCCCN2CCCc3cc(Cl)ccc32)on1 | 11.2 | 16 | 0.69 | 
4 | CC(C)(C)OC(=O)Nc1ccc(-c2cc(C(=O)NCc3ccc(C(=O)NO)cc3)no2)cc1 |  | 1320 |  | 
5 | O=C(NCCc1cc(C(=O)NO)no1)c1ccc2ccccc2c1 |  | 294 | 0.01 | 
6 | CCCCN(Cc1ccc(C(=O)NO)cc1)C(=O)Nc1ccccc1 [NEXTURASTAT A] |  |  |  | Activity [3]: Non-Toxic; Activity [4]: Non-Toxic; Activity (T-24): Non-Toxic; Activity (PC-3): Non-Toxic; Activity 5637: Non-Toxic; Activity [5]: Non-Toxic; inhibition [6]: Active; Activity [7]: Non-Toxic
7 | O=C(CCc1cc(C(=O)NO)no1)Nc1nc(-c2ccccc2)cs1 |  | 9.9 |  | 
8 | CC(C)(C)OC(=O)Nc1ccc(-c2cc(C(=O)NCCCCCCC(=O)NO)no2)cc1 | 0.0032 |  |  | 
9 | Cc1nc2ccccc2n1Cc1ccc(C(=O)NO)cc1F |  |  |  | IC50 [8]: 0.00081 µM; Ratio IC50 (Homo sapiens [9]): 11100
10 | O=C(NO)c1cc(CCCCN2c3ccc(Cl)cc3CCc3cc(Cl)ccc32)on1 | > 30 | > 22 |  | 
11 | O=C(NO)c1ccc(Cn2c3c(c4ccccc42)S(=O)(=O)CC3)cc1 |  |  |  | Ratio IC50 (Homo sapiens [10]): 1460
12 | CC1(C)CCN(CCCCc2cc(C(=O)NO)no2)c2ccc(Cl)cc21 | > 30 | > 15 | 1.99 | 
13 | O=C(NO)c1cc(CCCCn2ccc3cc(Cl)c(Cl)cc32)on1 | > 30 | > 7 | 4.36 | 
14 | O=C(NCCc1cc(C(=O)NO)no1)c1cccc(-c2ccccc2)c1 |  | 85 |  | 
15 | O=C(NO)c1cc(CCCOc2ccc(Cl)c(Cl)c2)on1 | > 30 | > 152 | 0.2 | 
16 | CN1CCc2c(c3ccccc3n2Cc2ccc(C(=O)NO)cc2)C1 [TUBASTATIN A] |  |  |  | Activity [3]: Non-Toxic; Activity [4]: Non-Toxic; Activity (T-24): Non-Toxic; Activity (PC-3): Non-Toxic; Activity 5637: Non-Toxic; Activity [5]: Non-Toxic; Activity [7]: Non-Toxic
17 | O=C(NO)c1ccc(CN(CCO)C(=O)Cc2ccccc2)cc1 |  |  |  | Ratio IC50 (Homo sapiens [11]): 36
